High-throughput results (PubChem BioAssay)
KCNK3 inh = human KCNK3 channel inhibition, primary screen; O14649; CHO-KCNK3 thallium flux, FluxOR fluorescence; hits give low values; B-score at 10 µM; 0.84% of 340,000 active; AID 602410;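 active = B-score under library mean minus 4 SD, starting fluorescence ratio at most library mean plus 5 SD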;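 also: more negative B-score means stronger inhibition of thallium flux through KCNK3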
KCNQ1 act = human KCNQ1 channel potentiation or activation; P51787; CHO-K1 KCNQ1, thallium flux FluxOR fluorescence; hits give high values; B-score at 10 µM; 0.35% of 310,000 active; AID 2648;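 active = fluorescence ratio B-score, a plate-corrected score, at least three library SD, with initial intensity B-score within 5 SD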
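assay system = CHO-K1 cells stably expressing KCNQ1 | medium = assay buffer, equal DMSO in all wells | timing = 37 °C overnight plating, 90-min dark dye load, 20-min compound pretreatment | measured by = kinetic FluxOR thallium fluorescence, 10-s 1-Hz baseline, 110-s post-stimulus read | measure = fluorescence change relative to baseline, converted to B score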
hERG rescue = hERG (human) protection from proarrhythmic block; Q12809; CHO-hERG, FluxOR thallium flux, dofetilide IC70 present; activation (rescue from dofetilide block), less the hit threshold, % at 10 µM; 0.51% of 310,000 active;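 active = activation above the mean of controls blocked by dofetilide plus 5 SD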;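 also: thallium influx through hERG after potassium depolarization seen as dye fluorescence rise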
KCNQ1 block = inhibitors of human KCNQ1 potassium channel | CHO-K1 KCNQ1, FluxOR thallium flux fluorescence; hits give high values | B-score at 10 µM | P51787 | 1.3% of 310,000 active | AID 2642;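 active = compounds whose thallium flux B-score, printed positive for inhibition, exceeds three library SD while starting fluorescence stays within three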;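 also: channel opened by potassium depolarization with thallium stimulus after 20 min compound exposure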
Cl transport mod = modulators of human KCC2 chloride dependent transport; Q9H2X9; KCC2 cells, thallium flux FluoZin-2 fluorescence; B-score of Tl+ flux slope (higher = more flux/activation; lower = inhibition) at 10 µM; 2.2% of 190,000 active; AID 1456;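 active = thallium flux slope and its plate-corrected score both differing from the plate sample mean at a set confidence after two filtering rounds, in either direction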;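 also: slope of fluorescence scaled to starting intensity during 10 to 20 s after thallium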
Target sequence (Q9H2X9 whole entry, looked up): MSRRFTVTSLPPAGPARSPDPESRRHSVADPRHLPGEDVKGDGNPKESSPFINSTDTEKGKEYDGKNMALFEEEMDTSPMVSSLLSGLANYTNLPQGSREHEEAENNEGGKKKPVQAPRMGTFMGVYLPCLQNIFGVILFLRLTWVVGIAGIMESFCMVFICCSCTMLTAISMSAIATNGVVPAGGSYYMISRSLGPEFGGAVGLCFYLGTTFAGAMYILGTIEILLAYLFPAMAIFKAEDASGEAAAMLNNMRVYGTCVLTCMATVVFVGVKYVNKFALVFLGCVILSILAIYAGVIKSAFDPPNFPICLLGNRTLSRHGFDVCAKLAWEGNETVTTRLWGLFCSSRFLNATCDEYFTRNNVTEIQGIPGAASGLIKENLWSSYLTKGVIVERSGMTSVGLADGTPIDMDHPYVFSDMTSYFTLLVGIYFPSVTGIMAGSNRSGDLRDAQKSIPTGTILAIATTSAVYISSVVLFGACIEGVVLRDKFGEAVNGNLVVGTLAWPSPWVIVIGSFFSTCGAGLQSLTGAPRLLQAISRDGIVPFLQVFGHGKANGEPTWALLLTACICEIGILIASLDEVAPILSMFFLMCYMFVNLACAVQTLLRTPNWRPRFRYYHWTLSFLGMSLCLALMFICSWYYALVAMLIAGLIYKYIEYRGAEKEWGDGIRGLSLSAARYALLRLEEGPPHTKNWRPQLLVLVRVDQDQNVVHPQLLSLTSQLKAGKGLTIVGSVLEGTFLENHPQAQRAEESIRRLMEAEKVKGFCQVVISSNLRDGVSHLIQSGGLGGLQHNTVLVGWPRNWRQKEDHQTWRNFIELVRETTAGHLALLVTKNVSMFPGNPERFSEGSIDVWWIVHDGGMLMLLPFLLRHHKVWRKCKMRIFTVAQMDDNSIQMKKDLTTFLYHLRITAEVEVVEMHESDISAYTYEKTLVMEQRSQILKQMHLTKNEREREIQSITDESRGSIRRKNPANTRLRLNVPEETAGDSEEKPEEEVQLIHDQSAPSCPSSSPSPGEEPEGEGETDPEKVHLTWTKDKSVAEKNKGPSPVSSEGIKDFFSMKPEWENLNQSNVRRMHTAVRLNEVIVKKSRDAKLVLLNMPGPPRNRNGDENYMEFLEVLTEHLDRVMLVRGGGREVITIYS
KCNK9 inh = blocks the human KCNK9 two-pore domain potassium channel | Q9NPC2 | HEK293 KCNK9, FluxOR thallium flux fluorescence; hits give low values | B-score at 10 µM | 1.2% of 310,000 active | AID 488922;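 active = ratio B-score over 3 SD below the library mean, with starting fluorescence within 5 SD of its mean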;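 also: negative B-score means less thallium flux so channel inhibition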
KCC2 secondary = KCC2 (human) modulation, secondary assay; shares compounds with Cl transport mod; HEK293-KCC2, thallium flux, FluoZin2 fluorescence; hits give high values; normalised thallium flux (F/F0 slope) at 10 µM; 15% of 3,700 active;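 active = thallium flux slope above the same plate's solvent-only control mean plus 3 SD; inconclusive = the two replicate wells disagree; inactive = no significant difference from solvent-only control wells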
KCC2 bumet counter = thallium flux persisting under bumetanide in KCC2 cells, counter-screen secondary assay; shares compounds with Cl transport mod; HEK293-KCC2 + bumetanide/ouabain, thallium flux FluoZin2; hits give high values; normalized thallium flux at 10 µM; 49% of 3,700 active;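 active = thallium entry rate above the same plate's blocked-transporter control wells by more than 3 SD; inconclusive = the two repeat wells disagree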;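 also: raw slope of fluorescence over initial fluorescence between 10 and 20 s after thallium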
KCC2 secondary2 = confirmation of human KCC2 transport modulators; shares compounds with Cl transport mod; 23% of 3,700 active; normalized thallium flux at 10 µM; HEK293-KCC2, thallium flux FluoZin2 fluorescence; actives lie on both sides; F/F0 rise rate, 10–20 s post-thallium;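 active = thallium flux slope more than 3 SD above or below the plate's solvent-only control mean, mostly below; inconclusive = the two repeat wells disagreed; inactive = no significant shift from solvent-only controls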
HEK293 Tl flux = acts in parental HEK cells, KCC2 counter-screen; thallium flux rate (normalised fluorescence) at 10 µM; 46% of 3,700 active; HEK293 parental cells, thallium flux FluoZin2, ouabain; baseline-ratio fluorescence slope, 10–20 s after thallium; shares compounds with Cl transport mod;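 active = thallium flux rate significantly above the same plate's solvent-only control wells, beyond their mean plus 3 SD; inconclusive = the two replicate wells gave conflicting results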
KCC2 ouabain = KCC2 (human) modulation, ouabain retest; shares compounds with Cl transport mod; HEK293-KCC2, thallium flux FluoZin2 fluorescence; bidirectional: low = inhibitor, high = activator; raw Tl+ flux slope (below DMSO = inhibition, above = activation) at 10 µM; 48% of 3,700 active;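 active = thallium flux slope beyond 3 SD from same-plate DMSO control mean in most replicates, usually higher, sometimes lower; inconclusive = repeat tests gave conflicting results; inactive = no significant difference from controls in most replicates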;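 also: slope of initial-normalized fluorescence between seconds 10 and 20 after thallium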
HEK counter2 = parental HEK flux effect, counter-screen 2 | 33% of 3,700 active | HEK293 parental, thallium flux FluoZin-2 fluorescence slope | AID 1718 | shares compounds with Cl transport mod | thallium flux slope at 10 µM;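 active = thallium flux slope above the same plate's solvent-control mean plus 3 SD in both duplicate wells; inconclusive = duplicate wells that disagreed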;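 also: run without ouabain in cells lacking the KCC2 cotransporter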
Of the large screens only hits and unclear results are named; the others gave an inactive call (follow-up assays come after a bar, where shown). Compounds with a hit are over-represented: about 4.1% of the library has one in this group of screens.

O=C(O)CCCN(Cc1cccc(Br)c1)S(=O)(=O)c1ccc(Br)cc1	Cl transport mod -5.5 | KCC2 secondary inactive | KCC2 bumet counter inactive | KCC2 secondary2 0.029 | HEK293 Tl flux inactive | KCC2 ouabain 0.012 | HEK counter2 inactive
Cc1cccc(CNC(=O)c2ccc3c(c2)N(C)CCS3)c1	none (no result: Cl transport mod)
Cc1cc2nc3n(c2cc1C)CC1CC(C(=O)NCCc2cccs2)N(C)C31 (configuration not stated)	none
O=C(O)Cn1c2c(c3ccccc31)CSc1ccc(Cl)cc1-2	none (no result: Cl transport mod)
O=C1COc2ccc(C(=O)CSc3nc4ccccc4c(=O)n3-c3ccc(Cl)c(Cl)c3)cc2N1	Cl transport mod 2.48 | KCC2 secondary inconclusive | KCC2 bumet counter 0.0188 | KCC2 secondary2 inactive | HEK293 Tl flux 0.0102 | KCC2 ouabain inactive | HEK counter2 inconclusive
Cc1ccc(-c2n[nH]c(=S)n2/N=C/c2sccc2C)cc1	Cl transport mod 18.6 | KCC2 secondary inactive | KCC2 bumet counter 0.0212 | KCC2 secondary2 inactive | HEK293 Tl flux 0.0149 | KCC2 ouabain 0.0246 | HEK counter2 0.0168
CCn1nc(C)c(CN2CCCC(C(=O)c3cccc(OC(C)C)c3)C2)c1C (configuration not stated)	none
O=C(NC(=S)NNC(=O)[C@H]1C[C@@H]1c1ccccc1)c1ccc(F)cc1	KCNQ1 block 6, Cl transport mod 20 | KCC2 secondary inactive | KCC2 bumet counter 0.02 | KCC2 secondary2 inactive | HEK293 Tl flux 0.02 | KCC2 ouabain 0.03 | HEK counter2 0.021
CCN(CC(=O)NC1CCS(=O)(=O)C1)S(=O)(=O)c1ccc(Br)cc1 (configuration not stated)	none (no result: KCNQ1 act, hERG rescue, KCNQ1 block, Cl transport mod, KCNK9 inh)
O=C(c1nn2c(C(F)(F)F)cc(-c3cccs3)nc2c1Br)N1CCCc2ccccc21	none
O=C(Nc1cccnc1Cl)c1ccc(Cl)cc1	none (no result: Cl transport mod)
CC(NS(=O)(=O)c1ccc(OCC(=O)NCc2ccncc2)cc1)c1ccccc1 (configuration not stated)	none (no result: Cl transport mod)
CCCCNC(=O)N1CCN(c2ccccc2OCC)CC1	none
Cc1ccc2nc(NC(=O)Cn3cc4c(n3)CCCCC4)sc2c1	Cl transport mod -2.9 | KCC2 secondary inactive | KCC2 bumet counter inconclusive | KCC2 secondary2 inactive | HEK293 Tl flux inconclusive | KCC2 ouabain inactive | HEK counter2 inactive
COc1ccc(CC(=O)Nc2ccc(S(=O)(=O)Nc3ncccn3)cc2)cc1OC	none
CCn1c(-c2ccc(F)cc2)n[nH]c1=S	none
Cc1ccccc1N(CC(=O)NCCSc1ccccn1)S(=O)(=O)c1ccccc1	Cl transport mod -2.86 | KCC2 secondary inactive | KCC2 bumet counter inactive | KCC2 secondary2 inactive | HEK293 Tl flux inactive | KCC2 ouabain inactive | HEK counter2 inactive
CN(Cc1ccccc1)C(=O)COC(=O)CN1C(=O)c2ccccc2C1=O	none (no result: KCNQ1 act, hERG rescue, KCNQ1 block, Cl transport mod, KCNK9 inh)
C=CCN1C(c2ccc(OCC)cc2)=CS/C1=C(\C#N)c1nnc2n1CCCCC2	Cl transport mod -5.83 | KCC2 secondary inactive | KCC2 bumet counter inactive | KCC2 secondary2 0.0202 | HEK293 Tl flux 0.00608 | KCC2 ouabain 0.0109 | HEK counter2 inactive
O=C(c1ccccc1SCc1ccc(F)cc1)N1CCOCC1	Cl transport mod -3.46 | KCC2 secondary inactive | KCC2 bumet counter inconclusive | KCC2 secondary2 0.0238 | HEK293 Tl flux inactive | KCC2 ouabain 0.014 | HEK counter2 inactive
C=CCN1C(=O)/C(=C/c2ccc(OC(C)=O)c(OCC)c2[N+](=O)[O-])SC1=S	KCNQ1 block 12, Cl transport mod -3.44 | KCC2 secondary 0.00577 | KCC2 bumet counter inactive | KCC2 secondary2 inactive | HEK293 Tl flux 0.00498 | KCC2 ouabain inconclusive | HEK counter2 inactive
O=c1ccc(Cc2ccccn2)n[nH]1	Cl transport mod 2.4 | KCC2 secondary inactive | KCC2 bumet counter inactive | KCC2 secondary2 inactive | HEK293 Tl flux inactive | KCC2 ouabain inactive | HEK counter2 inactive
CCOc1ccc(NC(=O)CN(C)C(=O)C2=COCCO2)cc1OCC	none (no result: Cl transport mod)
COc1ccc(N(CC(=O)Nc2cccnc2)S(=O)(=O)c2ccccc2)cc1Cl	none (no result: Cl transport mod)
COc1cccc(CN(C)C(=O)COc2ccc(C(=O)c3ccc(Cl)cc3)cc2)c1OC	none (no result: Cl transport mod)
COc1ccc(C2CC(c3ccccc3)Nc3nc(NC(=O)c4ccco4)nn32)cc1 (configuration not stated)	none
CC(C)c1ccc(/C=N/NC(=O)c2ccc(-n3cnnn3)cc2)cc1	none (no result: KCNQ1 act, hERG rescue, KCNQ1 block, Cl transport mod, KCNK9 inh)
COc1ccc(C(=O)N2CCC(C(=O)O)CC2)c2ccccc12	none (no result: Cl transport mod)
COC(=O)c1cnc(NNC(=O)c2ccc([N+](=O)[O-])cc2)nc1C(F)(F)F	Cl transport mod 3.51 | KCC2 secondary inactive | KCC2 bumet counter 0.0109 | KCC2 secondary2 inactive | HEK293 Tl flux inconclusive | KCC2 ouabain inactive | HEK counter2 inactive
O=C(c1ccccc1)N1CCN(c2ccccc2F)CC1	none (no result: Cl transport mod)
O=C(NCc1cccc(C(F)(F)F)c1)C1CCC(=O)N(C2CCCCCC2)C1 (configuration not stated)	none (no result: Cl transport mod)
